The values that follow come from ChEMBL document CHEMBL1151323, “Use of on-flow LC/1H NMR for the study of an antioxidant fraction from Orophea enneandra and isolation of a polyacetylene, lignans, and a tocopherol derivative” (J Nat Prod, 1998).

The nature of assay [1]: Antioxidant activity against beta-carotene assessed as inhibition of bleaching at 10 ug. The assay is classed as functional. A digest of the protocol: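 Silica gel 60 F254 TLC plates developed in petroleum ether–EtOAc (1:2), then dried and sprayed with 0.05% β-carotene in CHCl3. Plates were kept under UV 254 nm until the background discolored. Inhibition of bleaching was read on the plate.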

Assay [2] can be described thus: DPPH radical scavenging activity at 10 ug by TLC autographic assay. The assay is classed as functional. A digest of the protocol:
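TLC autography on silica gel 60 F254 plates developed in petroleum ether–EtOAc (1:2), dried, then sprayed with 0.2% DPPH in MeOH. Plates were read 30 min after spraying; active zones show as yellow spots on a purple background.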
(The DPPH test is a chemical assay of radical scavenging.)

The test system of assay [3] is Cladosporium cucumerinum. Kind of assay: Antifungal activity against Cladosporium cucumerinum at 20 ug. The assay is classed as functional, organism-based.
Assay [4] has as its system Cladosporium cucumerinum. Kind of assay: Antifungal activity against Cladosporium cucumerinum at 10 ug. The assay is classed as functional, organism-based.
Assay [5] concerns Cladosporium cucumerinum. Briefly: Antifungal activity against Cladosporium cucumerinum at 40 ug. The assay is classed as functional, organism-based.
Assay [6] can be described thus: DPPH radical scavenging activity at 10 ug by TLC autographic assay.

Each structure is given as a SMILES string. Calls of active or inactive are those of the source. No cut-off for these calls is given here.

Regarding `COc1ccc([C@H]2OC[C@@H]3[C@H]2CO[C@H]3c2ccc(OC)c(OC)c2)cc1OC`, the outcome in assay [1], in assay [2] and in assay [3] was Active.
In the case of `Clc1ccc(COC(Cn2ccnc2)c2ccc(Cl)cc2Cl)c(Cl)c1` (centres undefined), the outcome in assay [4] was Active.
As to `COc1ccc([C@@H]2OC[C@@H]3[C@H]2CO[C@H]3c2ccc(OC)c(OC)c2)cc1OC`, the outcome in assay [1], in assay [2] and in assay [3] was Active.
For the molecule `C/C(=C/CC/C(C)=C/CCC1(C)CCc2cc(O)cc(C)c2O1)C(=O)O` (centres undefined), the outcome in assay [1], in assay [2], in assay [5] and in assay [6] was Active.
As to `COc1cc([C@@H]2OC[C@@H]3[C@H]2CO[C@@H]3c2ccc(OC)c(OC)c2)ccc1O`, the result in assay [1], in assay [2] and in assay [3] was Active.
